Test results from article PMC5496795 (Clinical cancer research : an official journal of the …, 2017).

Legend:
PC-3 xenografts = assay: Combination therapy, tumor growth of PC-3 xenografts; format: in vivo, athymic nude male mice; conditions: PC-3 tumor bearing animals
Summary of the method: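 PC-3 cells (5 ×10⁶ in 1:1 media/Matrigel) were implanted in the shoulder of 6–8-week-old males. At about 100 mm³ the mice were randomised to four arms: sham (i.v. saline plus illumination), VTP, radiolabelled peptide (14.8 MBq retro-orbital i.v.), or both. For VTP, 4 h after the peptide, the photosensitizer (9 mg/kg, i.v. bolus, in 5% dextran) was followed immediately by 10 min of 755 nm laser to the tumour plus a 1 mm rim. Tumours were measured by caliper twice weekly to 34 days.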

PC-3 tumors = assay: Histology/IHC of PC-3 tumors; format: in vivo, athymic nude male mice
Summary of the method: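 PC-3 xenograft tumours were taken after treatment, fixed in 10% buffered formalin, paraffin-embedded and cut at 5 micron. Sections were stained with anti-mouse CD31 antibody for vessel density and by TUNEL for cell death. VTP was an i.v. photosensitizer (9 mg/kg) followed immediately by 10 min of 755 nm laser illumination of the tumour area.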

[1] = system: localized prostate cancer; conditions: published trial data in localized prostate cancer; ref not given; cited from earlier work
[2] = system: GRPr-expressing prostate cancer xenografts; conditions: in vivo; cited from earlier work

| Molecule | Animals remaining tumor free at 34 days post treatment (PC-3 xenografts) | Vessel density in PC-3 tumors (IHC anti-CD31) (PC-3 tumors; 24 hours post VTP treatment, compared to control tumors) | TUNEL staining of tumors (cell death) (PC-3 tumors; PC-3 tumors, post VTP treatment) | Cases with absent evidence of cancer (local tumor ablation) [1] [%] | Fraction of delivered radioactivity washed out at 24 hours p.i. [2] | Time of optimal tumor uptake post injection [2] [h] |
| --- | --- | --- | --- | --- | --- | --- |
| CC[C@H]1c2cc3[n-]c(c(CC(=O)OC)c4nc(cc5[n-]c(cc(n2)[C@@H]1C)c(C(C)=O)c5C)[C@@H](C)[C@@H]4CCC(=O)[O-])c(C(=O)NCCS(=O)(=O)[O-])c3C.[H+].[H+].[Pd+2] [VTP] | 2/12 | markedly reduced vessel density | stained positive | 80 |  |  |
| ^111In-DOTA-PEG4-D-Phe-Gln-Trp-Ala-Val-Gly-His-Sta-Leu-NH2 [^111In-DOTA-AR] |  |  |  |  | about 2/3 | 1 to 4 |
